Legend:
Stromelysin-1 [1] = target: T1, Stromelysin-1 (Homo sapiens, UniProt P08254); experiment: Inhibition of human MMP-3 using NFF-2 as substrate at 10 uM after 30 mins
Target sequence in this assay (P08254 100-477 limits assumed): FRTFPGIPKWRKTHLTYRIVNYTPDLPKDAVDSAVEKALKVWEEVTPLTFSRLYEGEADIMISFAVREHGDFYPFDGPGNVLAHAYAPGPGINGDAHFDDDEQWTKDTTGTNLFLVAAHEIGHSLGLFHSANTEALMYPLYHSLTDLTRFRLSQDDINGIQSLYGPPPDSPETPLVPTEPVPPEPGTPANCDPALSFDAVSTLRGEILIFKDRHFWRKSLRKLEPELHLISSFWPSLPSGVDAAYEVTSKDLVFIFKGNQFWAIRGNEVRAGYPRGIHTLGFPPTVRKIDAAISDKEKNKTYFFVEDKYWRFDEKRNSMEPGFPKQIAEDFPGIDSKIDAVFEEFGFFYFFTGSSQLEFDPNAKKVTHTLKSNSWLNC

[2] = target: T2, Matrix metalloproteinase-9 (Homo sapiens, UniProt P14780); experiment: Inhibition of human MMP-9 using NFF-2 as substrate at 10 uM after 90 mins
Stromelysin-1 [3] = target: T1, Stromelysin-1; experiment: Inhibition of human MMP-3 using NFF-2 as substrate after 30 mins
Target sequence in this assay (P08254 whole entry): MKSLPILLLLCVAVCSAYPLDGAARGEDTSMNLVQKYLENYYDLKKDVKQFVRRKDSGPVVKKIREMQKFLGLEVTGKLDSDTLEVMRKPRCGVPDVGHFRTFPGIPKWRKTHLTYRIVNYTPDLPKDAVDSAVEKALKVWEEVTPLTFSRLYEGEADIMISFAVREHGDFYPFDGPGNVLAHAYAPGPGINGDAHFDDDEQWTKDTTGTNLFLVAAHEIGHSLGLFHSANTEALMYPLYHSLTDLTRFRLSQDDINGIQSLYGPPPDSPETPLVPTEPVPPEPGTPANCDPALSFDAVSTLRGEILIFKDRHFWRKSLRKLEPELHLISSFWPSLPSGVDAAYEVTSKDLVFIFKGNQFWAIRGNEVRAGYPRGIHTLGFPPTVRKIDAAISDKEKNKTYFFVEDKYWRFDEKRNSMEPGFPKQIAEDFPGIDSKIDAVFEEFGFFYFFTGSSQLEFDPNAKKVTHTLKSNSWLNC

Interstitial collagenase = target: T3, Interstitial collagenase (Homo sapiens, UniProt P03956); experiment: Inhibition of human MMP-1 using DNP-Pro-Cha-Gly-Cys(Me)-His-Ala-Lys(n-Me-Abz)-NH2 as substrate after 40 mins
T3 sequence (P03956 whole entry): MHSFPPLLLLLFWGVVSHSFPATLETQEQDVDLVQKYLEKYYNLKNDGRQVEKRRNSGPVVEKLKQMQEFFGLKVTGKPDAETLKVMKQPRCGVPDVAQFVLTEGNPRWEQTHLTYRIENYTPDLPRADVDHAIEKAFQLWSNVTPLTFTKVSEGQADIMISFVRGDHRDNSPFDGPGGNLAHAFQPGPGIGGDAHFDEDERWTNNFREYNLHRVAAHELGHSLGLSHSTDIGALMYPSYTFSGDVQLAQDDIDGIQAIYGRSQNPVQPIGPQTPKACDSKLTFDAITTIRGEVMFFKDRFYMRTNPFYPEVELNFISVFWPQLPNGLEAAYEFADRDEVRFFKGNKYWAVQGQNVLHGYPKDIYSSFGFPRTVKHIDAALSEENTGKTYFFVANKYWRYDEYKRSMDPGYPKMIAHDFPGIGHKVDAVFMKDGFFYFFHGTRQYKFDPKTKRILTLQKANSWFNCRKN

[4] = target: T4, Interstitial collagenase (Homo sapiens) (UniProt P03956); experiment: Inhibition of human MMP-1 using DNP-Pro-Cha-Gly-Cys(Me)-His-Ala-Lys(n-Me-Abz)-NH2 as substrate at 10 uM after 40 mins
T4 sequence (whole entry): T3 sequence (P03956 whole entry)

[5] = target: T5, A disintegrin and metalloproteinase with thrombospondin motifs 5 (Homo sapiens, UniProt Q9UNA0); experiment: Inhibition of human recombinant ADAMTS-5 using QTVTWPDMELPLPRNITEGEARGSVIL-TVKPIFEVSPSPL(biotinyl)K as substrate incubated 10 mins prior to substrate addition measured after 3 hrs by spectrophotometry
T5 sequence (Q9UNA0 whole entry): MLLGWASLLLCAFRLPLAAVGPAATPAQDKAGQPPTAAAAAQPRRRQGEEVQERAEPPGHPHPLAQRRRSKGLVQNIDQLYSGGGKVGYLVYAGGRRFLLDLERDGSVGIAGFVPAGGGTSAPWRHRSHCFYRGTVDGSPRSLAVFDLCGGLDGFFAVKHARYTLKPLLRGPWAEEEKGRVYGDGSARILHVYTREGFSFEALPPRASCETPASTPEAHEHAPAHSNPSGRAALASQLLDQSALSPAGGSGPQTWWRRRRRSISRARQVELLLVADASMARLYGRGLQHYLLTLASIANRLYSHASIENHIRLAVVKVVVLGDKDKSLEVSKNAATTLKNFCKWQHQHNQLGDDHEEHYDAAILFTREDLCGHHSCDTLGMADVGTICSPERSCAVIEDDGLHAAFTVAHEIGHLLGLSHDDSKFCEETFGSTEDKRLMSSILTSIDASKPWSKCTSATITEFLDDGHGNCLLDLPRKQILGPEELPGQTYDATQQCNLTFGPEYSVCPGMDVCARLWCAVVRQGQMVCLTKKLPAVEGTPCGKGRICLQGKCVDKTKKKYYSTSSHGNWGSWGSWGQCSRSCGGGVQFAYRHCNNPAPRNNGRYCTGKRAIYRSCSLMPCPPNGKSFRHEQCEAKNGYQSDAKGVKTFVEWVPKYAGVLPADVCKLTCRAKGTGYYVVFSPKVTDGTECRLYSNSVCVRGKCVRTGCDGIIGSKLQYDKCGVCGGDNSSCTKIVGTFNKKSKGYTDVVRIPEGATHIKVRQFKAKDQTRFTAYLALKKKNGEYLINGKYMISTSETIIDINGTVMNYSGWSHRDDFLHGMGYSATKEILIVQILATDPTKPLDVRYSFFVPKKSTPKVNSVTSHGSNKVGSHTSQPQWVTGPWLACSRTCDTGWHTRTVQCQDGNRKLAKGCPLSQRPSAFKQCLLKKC

[6] = target: Disintegrin and metalloproteinase domain-containing protein 17 (Homo sapiens, UniProt P78536); experiment: Inhibition of human TACE at 10 uM after 5 mins
Chain of Disintegrin and metalloproteinase domain-containing protein 17 (P78536 whole entry, the tested form may be a part): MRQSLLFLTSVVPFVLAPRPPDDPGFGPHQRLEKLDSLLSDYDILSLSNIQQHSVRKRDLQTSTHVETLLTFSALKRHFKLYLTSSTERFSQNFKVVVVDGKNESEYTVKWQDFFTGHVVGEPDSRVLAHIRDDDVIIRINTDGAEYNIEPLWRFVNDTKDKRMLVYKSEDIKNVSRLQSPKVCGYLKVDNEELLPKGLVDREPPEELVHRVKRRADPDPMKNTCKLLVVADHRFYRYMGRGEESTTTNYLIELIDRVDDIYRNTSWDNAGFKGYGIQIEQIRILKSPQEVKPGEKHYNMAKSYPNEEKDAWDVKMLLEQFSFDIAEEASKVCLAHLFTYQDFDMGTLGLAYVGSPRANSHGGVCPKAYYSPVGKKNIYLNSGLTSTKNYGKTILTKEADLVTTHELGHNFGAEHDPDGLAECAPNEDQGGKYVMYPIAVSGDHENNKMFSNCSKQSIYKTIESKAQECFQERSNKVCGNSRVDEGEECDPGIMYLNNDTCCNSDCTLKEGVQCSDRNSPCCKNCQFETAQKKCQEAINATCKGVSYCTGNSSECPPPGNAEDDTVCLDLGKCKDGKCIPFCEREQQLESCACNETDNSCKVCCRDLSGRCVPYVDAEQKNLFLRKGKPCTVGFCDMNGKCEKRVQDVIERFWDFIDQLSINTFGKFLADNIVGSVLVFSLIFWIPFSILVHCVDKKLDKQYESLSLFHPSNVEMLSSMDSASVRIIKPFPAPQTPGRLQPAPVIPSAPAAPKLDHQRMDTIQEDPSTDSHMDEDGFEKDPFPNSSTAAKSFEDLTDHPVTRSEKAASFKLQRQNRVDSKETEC

[7] = target: T6, A disintegrin and metalloproteinase with thrombospondin motifs 5 (Homo sapiens) (UniProt Q9UNA0); experiment: Inhibition of human recombinant ADAMTS-5 using bovine articular aggrecan as substrate incubated 20 mins prior to substrate addition measured after 48 hrs by spectrophotometry
T6 sequence (whole entry): T5 sequence (Q9UNA0 whole entry)
Method in brief: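 ADAMTS-5 (3.4 µL of 600 nM stock) was pre-incubated 20 min at 37 °C with compound or 4% DMSO vehicle in Tris/NaCl/CaCl₂/Brij35, pH 7.5. Bovine articular aggrecan (50 µg/mL final) was added for 48 h at 37 °C, then stopped with EDTA. Samples were bound to PVDF and digested with chondroitinase ABC and keratanase. The ARGSVIL neoepitope was detected by BC-3 ELISA with TMB, read at 450 nm.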

[8] = target: T2, Matrix metalloproteinase-9; experiment: Inhibition of human MMP-9 using NFF-2 as substrate after 90 mins

T2 sequence (P14780 whole entry): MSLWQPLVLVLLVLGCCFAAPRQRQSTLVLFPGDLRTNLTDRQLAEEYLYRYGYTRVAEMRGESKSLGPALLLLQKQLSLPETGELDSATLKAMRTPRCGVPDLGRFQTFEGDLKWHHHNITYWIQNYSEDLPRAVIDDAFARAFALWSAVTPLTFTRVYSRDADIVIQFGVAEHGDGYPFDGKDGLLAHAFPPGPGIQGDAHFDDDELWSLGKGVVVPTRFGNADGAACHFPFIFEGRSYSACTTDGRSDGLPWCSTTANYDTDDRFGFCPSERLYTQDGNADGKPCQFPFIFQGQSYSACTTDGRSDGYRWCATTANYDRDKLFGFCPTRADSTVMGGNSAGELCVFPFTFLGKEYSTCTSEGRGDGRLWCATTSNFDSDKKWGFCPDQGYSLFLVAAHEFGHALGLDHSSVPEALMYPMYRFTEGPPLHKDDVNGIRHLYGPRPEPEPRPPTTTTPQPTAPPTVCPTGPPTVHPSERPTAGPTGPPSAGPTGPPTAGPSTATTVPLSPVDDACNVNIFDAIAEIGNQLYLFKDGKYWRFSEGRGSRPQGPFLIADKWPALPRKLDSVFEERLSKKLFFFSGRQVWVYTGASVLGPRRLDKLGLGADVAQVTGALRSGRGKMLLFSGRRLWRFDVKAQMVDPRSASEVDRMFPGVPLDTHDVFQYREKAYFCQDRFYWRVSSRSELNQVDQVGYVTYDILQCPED

inhibition (Stromelysin-1 [1]): < 10%
inhibition [2]: < 10%
IC50 (Stromelysin-1 [3]): > 10 µM
IC50 (Interstitial collagenase): > 10 µM
inhibition [4]: < 10%
inhibition [6]: < 10%
inhibition [7]: Dose-dependent effect
IC50 [8]: > 10 µM
Structure (SMILES): O=C(COc1ccc(Cl)cc1)NNC(=S)NCCCCC1CCCCC1
IC50 [5]: 0.17 µM

Reference: ChEMBL document CHEMBL2434855, “Aggrecanase-2 inhibitors based on the acylthiosemicarbazide zinc-binding group” (Eur J Med Chem, 2013)
